Experimental data gathered from unrelated publications.
Lines come from different studies, so protocols differ.
Target: Serine/threonine-protein kinase BRSK1 (BRSK1, Homo sapiens, UniProt Q8TDC3)
One construct used (Q8TDC3 1-778): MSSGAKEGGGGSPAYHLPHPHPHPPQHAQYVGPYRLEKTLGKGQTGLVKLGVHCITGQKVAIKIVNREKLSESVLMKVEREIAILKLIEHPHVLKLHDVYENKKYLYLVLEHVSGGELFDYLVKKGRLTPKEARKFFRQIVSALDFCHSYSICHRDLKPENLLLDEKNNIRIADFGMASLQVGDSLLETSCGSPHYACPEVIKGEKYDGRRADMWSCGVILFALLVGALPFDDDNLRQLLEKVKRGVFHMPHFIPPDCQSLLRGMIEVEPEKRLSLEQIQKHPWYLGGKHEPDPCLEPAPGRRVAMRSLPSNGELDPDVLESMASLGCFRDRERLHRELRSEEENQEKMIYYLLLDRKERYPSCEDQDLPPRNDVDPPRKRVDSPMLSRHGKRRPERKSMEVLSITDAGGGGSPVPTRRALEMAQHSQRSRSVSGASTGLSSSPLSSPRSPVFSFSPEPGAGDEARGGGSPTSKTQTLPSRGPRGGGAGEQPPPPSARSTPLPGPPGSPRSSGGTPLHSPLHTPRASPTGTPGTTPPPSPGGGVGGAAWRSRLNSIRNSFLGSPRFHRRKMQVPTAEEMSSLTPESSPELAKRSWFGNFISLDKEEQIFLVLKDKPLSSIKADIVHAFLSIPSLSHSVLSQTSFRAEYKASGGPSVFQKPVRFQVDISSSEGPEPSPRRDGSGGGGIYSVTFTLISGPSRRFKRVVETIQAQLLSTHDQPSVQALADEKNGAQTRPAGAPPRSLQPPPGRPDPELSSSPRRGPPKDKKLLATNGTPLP

With CO[C@@H](C)c1c(Nc2ccc([C@@H](N(C)C(=O)C3CCS(=O)(=O)CC3)C(F)(F)F)cc2)cnc2cc(Cl)nn12 the remaining binding was 93% (cell-free assay, competition with immobilised ligand; 1 µM).
Nc1ncc2c(n1)-c1c([nH]c3ccc(C#CC4CC4)cc13)CCCC2 gave a remaining binding of 87% (binding, competition with immobilised ligand; 1 µM).
For CN(c1ccnc(CNc2nc(Nc3ccc4c(c3)CC(=O)N4)ncc2C(F)(F)F)n1)S(C)(=O)=O, the remaining binding was 43% (cell-free assay, competition with immobilised ligand; 1 µM).
With C[C@H]1CCN(c2nccc(-c3cnn4ncccc34)n2)C1 the remaining binding was 98% (binding; 1 µM).
O=C(O)[C@@H]1[C@@H](Cn2nnc3ccccc3c2=O)CC[C@H]1C(=O)c1ccc(OCCC2CCOCC2)cc1 gave a remaining binding of 100% (cell-free assay, competition with immobilised ligand; 1 µM).
The remaining binding of F[C@@H]1CCN(c2nccc(-c3cnn4ncccc34)n2)C1 is reported as 100% (binding; 1 µM).
O=C(c1ccc(Nc2ncc(Cl)c(-c3ccc(Cl)s3)n2)cc1)N1CCC(N2CCCC2)CC1 has a remaining binding of 57% (binding, competition with immobilised ligand; 1 µM).
The remaining binding of C[C@@H](c1ccc(-n2cnc3c(N)ncnc32)cc1)N1CCc2nn(C)c(Cc3ccccc3)c2C1=O is reported as 93% (binding, competition with immobilised ligand; 0.1 µM).
The remaining binding of COc1ccnn2ncc(-c3ccnc(N(C)C)n3)c12 is reported as 98% (binding; 1 µM).
For O=C(NCCCN1CCOCC1)c1ccc(Nc2ncc(Cl)c(-c3ccc(Cl)s3)n2)cc1, the remaining binding was 75% (binding, competition with immobilised ligand; 1 µM).
O=C(Nc1c[nH]nc1C(=O)NC1CCNCC1)c1cc(F)cc(F)c1 gave a remaining binding of 89% (binding, competition with immobilised ligand; 1 µM).
CN(C)c1nccc(-c2cnc3ncccn23)n1 has a remaining binding of 100% (binding; 1 µM).
For COc1cnc(Nc2cccc(S(N)(=O)=O)c2)nc1N1CCN(c2ccccc2)CC1, the remaining binding was 96% (binding, competition with immobilised ligand; 1 µM).
The remaining binding of C[C@H](c1cccc(C#N)c1)n1cc(Cl)cc(C(N)=O)c1=N is reported as 68% (cell-free assay, competition with immobilised ligand; 1 µM).
For CCN1CCN(Cc2ccc(C(=O)Nc3ccc(C)c(Oc4ccc5c(c4)CC(=O)N5)c3)cc2C(F)(F)F)CC1, the remaining binding was 94% (binding, competition with immobilised ligand; 1 µM).
The remaining binding of O=C(NCCCN1CCOCC1)c1ccc(Nc2nccc(-c3cc4ccccc4s3)n2)cc1 is reported as 70% (binding, competition with immobilised ligand; 1 µM).
With c1cnn2ncc(-c3ccnc(N4CCC45COC5)n3)c2c1 the remaining binding was 82% (binding; 1 µM).
With C=CC(=O)N1CCC(C(=O)NCC(=O)N2CCN(c3nc(-c4cnc(N)nc4C(F)F)nc(N4CCOCC4)n3)CC2)CC1 the remaining binding was 100% (binding, competition with immobilised ligand; 1 µM).
For CN(C)c1ncc(F)c(-c2cnn3ncccc23)n1, the remaining binding was 87% (binding; 1 µM).
Cc1c[nH]c2nccc(Oc3c(F)cc(Nc4cc(Cl)nc(N)n4)cc3F)c12 gave a remaining binding of 96% (cell-free assay, competition with immobilised ligand; 0.1 µM).
With CN(C)c1nccc(-c2cnn3ncccc23)n1 the remaining binding was 100% (binding; 1 µM).
The remaining binding of Cc1nccc(COC(=O)N2C[C@@H]3[C@@H](CNC(=O)c4ccc5[nH]nnc5c4)[C@@H]3C2)n1 is reported as 100% (cell-free assay, competition with immobilised ligand; 1 µM).
